Test system: MS2 coat protein
Assay: apparent Kd, MS2 coat protein; higher = weaker binding; RNA-MaP array; FMN 200 µM where present
How it was run: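 Stalled E. coli RNA polymerase transcribed each design on Illumina sequencing-chip clusters. The clusters were titrated with SNAP-549-labelled MS2 coat protein, starting at 0.7 or 1.5 nM and doubling up to 3 µM, first without ligand and then with constant ligand, in 100 mM Tris-HCl pH 7.5, 80 mM KCl, 4 mM MgCl2, BSA, DTT, yeast tRNA and Tween-20. Green signal was normalised to red-channel RNA signal and to the control-cluster median Fmax. The apparent Kd is the median of filtered binding-curve fits made for each cluster.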

[1] = designed as: ON switch for flavin mononucleotide, no ligand
[2] = ligand present: flavin mononucleotide, designed as: ON switch for flavin mononucleotide
[3] = designed as: OFF switch for flavin mononucleotide, no ligand
[4] = ligand present: flavin mononucleotide, designed as: OFF switch for flavin mononucleotide

Sequence | apparent Kd [1] | apparent Kd [2] | apparent Kd [3] | apparent Kd [4]
GGCUAACAUGAGGAUCACCCAUGUCGCCAAAAUCGAGGAUAUGGGUGCCAGCUCGGGCAGCCAGAAGGCGACAAAA | 225 nM | 33.1 nM |  | 
CUAUUGCUAACAGGAUAUAUGAGUCCUACAUGAGGAUCACCCAUGUAGGUGAUCAGCCGUGAUUAGUAGAAGGGUUAGCAAUAG | 12.2 nM | 6.91 nM |  | 
GGAGCCGGCACGGAGGAUAUUCAUAUUAAAACAUGAGGAUCACCCAUGUAGGCCAGAAGGCCUUGGGAGAAGGCCGAUCGGCUCG | 450 nM | 29.7 nM |  | 
GGAUAGGACAGAGGAUAUAUGUGCUAGAGAUACUAGCAAAAUUUCCUCACAUGAGGAUCACCCAUGUAGAAGGCUGUCCUAUCG |  |  | 12.9 nM | 22 nM
AUGUAGUAAGGAUAUAGAAAGAAGGAGUAAGAUAGAGAGUUCUAGAAGGUACAUGAGGAUCACCCAUGUUGGAG |  |  | 29 nM | 26.4 nM
GCAAAGCCUGACAUGAGGAUCACCCAUGUUAGAUUGUUAUGUCAGGAUAUUGUCUAGAACCUAGACAAGAAGGGAUGCUUUGCU | 337 nM | 26.4 nM |  | 
AUUUGAAUCGUAGGAUAUCGCUUAAAUUUACCACGAGAAGGACGAACAUGAGGAUCACCCAUGUAACAUGGUGUAGAUAAUUUG |  |  | 159 nM | 440 nM
UGGUUUGGGCUAGAUGCACAGACAUGAGGAUCACCCAUGUCUGAGGAUAUGCGUCAACAUAGGCAGCAGAAGGCAGACACUCGC |  |  | 15 nM | 22.2 nM
AUAAAGUGAGGAUAUCCAAUAUAUGACAUGAGGAUCACCCAUGUUUCCACUCGUACCUCCGGAGAAGGCACAUUUU |  |  | 32.1 nM | 20.2 nM
CAGAUCGGCGCAGGAUAUGUCGACAUGAGGAUCACCCAUGUAAACCUUGUCUGGUCCGGUGUGUGACAGAAGGGUGUCGGCCAU |  |  | 31.5 nM | 30.9 nM
GGGUACAUCGGAGGAUAUCAUGUAAAUACAUGAGGAUCACCCAUGUCGAUGGAGACAUCAGAGAUUGAGAAGGCCGAUGUACCG | 14.9 nM | 6.15 nM |  | 
GCAGGCUUCGAGAAGGACAUGAGGAUCACCCAUGUGCGUGUGAAGCAGCCGUGAGGCUGCAUCAUGUAGGAUAUCGGAGUCUGG |  |  | 72.2 nM | 525 nM
CGUACUGAAGUAAGGAUAUUGUCUCGGAUACGAAACAAGAAGGUACAUGAGGAUCACCCAUGUUGACAGUACGA |  |  | 16.6 nM | 16.7 nM
ACCAAUCACAUAGGAUAUAGAAUAUUAAAUUUUUACAUGAGGAUCACCCAUGUUUUAUUGGGAUACUAGAAGGAUGAGUAAUAA | 113 nM | 108 nM |  | 
CGCAACUCUUCACAUGUCAACAUGAGGAUCACCCAUGUAUUGAGAAGGAGGAAGAAGAGAGAUUCCUAGGAUAUCAGAGUUGCG |  |  | 6.75 nM | 6.08 nM
UGUCCAUAGCAGAAGGACAUGAAUACAUGAGAAAACAUGAGGAUCACCCAUGUAGGAUAUGCUAUGGACUAAGAGCGAAAGCUC |  |  | 12.2 nM | 91.9 nM
GUAGCAUACCGAGGAUAUUCAUACCGGAAACGGACAUGAGGAUCACCCAUGUGGCUAAUGCCUUGGGAGAAGGCGGAAUGCUAC | 568 nM | 21.7 nM |  | 
AAAAUGUGAGGAUAUUAGUUGUACGUCAAUAGACGUAUAAGUGAGAAGGCACAUGAGGAUCACCCAUGUUCCUG |  |  | 20.6 nM | 112 nM

Sequence | apparent Kd [1] | apparent Kd [2] | apparent Kd [3] | apparent Kd [4]
UGGAUGGUAUGAGGAUAUGCGCGCGAAACGCGCGCAGAAGGCAUGUCAAUAGACAUGAGGAUCACCCAUGUAUUAUCCAUCCAC | 192 nM | 13 nM |  | 
AGAUGCUCGAGUCGACAUGAGGAUCACCCAUGUACAGUUAGUGAGGAUAUCUGAGACACAUAGUAGGAGAAGGCGCGAACGUGA |  |  | 84.4 nM | 192 nM
GGAGGACGAAACAUGAGGAUCACCCAUGUGUUAUAAUUAAUAUAGGAUAUGUUUAUACUUUUUGGGCAGAAGGAUGAUAAUGUU | 22.2 nM | 19.7 nM |  | 
UUAAAUCAUGUAGGAUAUGCAUGGCGAAGCUACGCAGAAGGACAUGAGGAUCACCCAUGUUAUAGCGUCUGAGAACAGAUGCAA |  |  | 82.8 nM | 264 nM
AUUAUUAAGGUAGGAUAUAGUAAAAUAAUUUAAUUAGAAGGAUCUCACAUGAGGAUCACCCAUGUAAGAGGAUCACCCAUGUAU |  |  | 10.8 nM | 9.53 nM
ACGUUUAAUACAGGAUAUGUUCUUAUACUAUAGAUUGGUUAUUACUUAAUUACAGAAGGGUAGAACAUGAGGAUCACCCAUGUA | 507 nM | 261 nM |  | 
UCGUAUACACAAGGAUAUCGAUGGCUUGUAGAUCCUACAUGAGGAUCACCCAUGUUUUUAUAUUGUGAGAAGGUGUAGUGUCUU | 1170 nM | 1910 nM |  | 
UUGUUGUAUGUAGGAUAUGCGUAUUAUUAUUAUGCAGAAGGACAUGAGGAUCACCCAUGUAUAUUAUUAUUAUAUAUUAUAUAU |  |  | 26.9 nM | 56.1 nM
AUUUAAAUGUCAGGAUAUGGUAGAUUAUUCUUAUCAGAAGGGAUAAUUAUACUCAAGUACAUGAGGAUCACCCAUGUUAAAUCA | 10.3 nM | 10.3 nM |  | 
GUAUGAGCGAUAGGAUAUACUGAGAUUGAAUGGGUAGAAGGAUCACUUGUGUGGAAGACAUGAGGAUCACCCAUGUUACGGGCC | 20.7 nM | 62.6 nM |  | 
AGUUUUGUACAUGAGGAUCACCCAUGUUAAUAUGUGGUAGUCAGAAGGCAUUGUUAGAGUUUUAAUGAGGAUAUGAAUAUUCUG | 38.3 nM | 25 nM |  | 
UGUGUGAGACAGGAUAUGCCGGUUGUGUUACUGGUAGAAGGGUCUACAUGAGGAUCACCCAUGUGGCCGGCCGG |  |  | 152 nM | 154 nM
AAUUCUUGUGAAGGAUAUACGGCGGGUCGCGCAGUAGAAGGUCACAUGAGGAUCACCCAUGUCGACAAUGCGCAGUAUCGACAA |  |  | 72 nM | 164 nM
UUCAUUAACAUGAGGAUCACCCAUGUUGGCCAGUCUCACACCAGAAGGCACGUUGAGCACAUCAGUGAGGAUAUGGGUGACAUA | 331 nM | 91 nM |  | 
GGGUACAUCGGAGGAUAUCAUGUGAAUACAUGAGGAUCACCCAUGUCGAUGGAGACAUCGGAGAUUGAGAAGGCCGAUGUACCG | 446 nM | 15.1 nM |  | 
UAGGACUACGUAGGAUAUGUAGUAGAUUACUACAUGAGGAUCACCCAUGUAAGCAUGUGAUUAGGACAGAAGGACGUGGUAAAU | 24.8 nM | 8.91 nM |  | 
GGGUAAUAUCGAGGAUAUGUCUAGACACAUGAGGAUCACCCAUGUAUGUGUAUAGAAGGCGAUAUUAACAGCAUGUUACAUCCC | 48.1 nM | 20.8 nM |  | 
UUAUGAUAGAUAGGAUAUACUAUGGUUUAAGAAGUAGAAGGAUCAAUUGGGAAAUGUACAUGAGGAUCACCCAUGUUAUAGGUU | 37.1 nM | 33.7 nM |  | 
